Experiments:
[1] = biological target: Human immunodeficiency virus type 1 integrase (Human immunodeficiency virus 1, UniProt Q7ZJM1); assay: Allosteric inhibition of [3H]-2-tert-butoxy-2-[2-methyl-4-(p-tolyl)-3-quinolyl]acetic acid binding to HIV1 integrase measured after 1 hr under dark condition by microbeta plate reader method
Method in brief: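 Scintillation proximity displacement of tritiated LEDGF-site inhibitor from purified HIV-1 integrase (13 μM) premixed 1 h with PVT SPA beads (2 mg/mL); […]. Buffer 26 mM MOPS pH 7.0, 11 mM DTT, 100 mM NaCl, 20 mM MgCl2, 0.05% NP-40, 5% PEG-8000. Compounds 100 μM to 0.0512 nM, ten 5-fold dilutions. 1 h rocking, RT, dark; read after overnight; Ki derived.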

[2] = tested on: Human immunodeficiency virus 1; assay: Antiviral activity against HIV1 NL4-3 infected in human MT2 cells measured after 3 to 4 days by luciferase reporter gene assay; type: functional, organism-based; settings: Human immunodeficiency virus 1, NL4-3, MT2
[3] = Permeability of the compound in pH 7.4 buffer at 100 uM measured after 4 hrs by sandwich-PAMPA; type: ADME; settings: read-out: permeability
Method in brief: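 Parallel artificial membrane permeability: compound at 100 μM in donor buffer pH 7.4, permeating to acceptor through artificial membrane over 4 h; donor, acceptor and t0 solutions read by UV plate reader; triplicate.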

[4] = Stability of the compound in human liver microsomes assessed as parent compound remaining at 0.5 uM measured after 10 mins in presence of NADPH by LC-MS/MS analysis; type: ADME, Microsome; settings: read-out: Stability
Method in brief: (§1)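 CYP-mediated turnover: 0.5 μM compound with human or rat liver microsomes (1 mg/mL) in 100 mM sodium phosphate pH 7.4, 6.6 mM MgCl2, 37 °C; started with NADPH, DMSO 0.014%. Samples quenched at 0 and 10 min; parent remaining by LC-MS/MS; duplicate.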

[5] = Stability of the compound in rat liver microsomes assessed as parent compound remaining at 0.5 uM measured after 10 mins in presence of NADPH by LC-MS/MS analysis; type: ADME, Microsome; settings: read-out: Stability; method in brief: as §1
[6] = tested on: Human immunodeficiency virus 1; assay: Antiviral activity against HIV1 NL4-3 harboring G140S/Q148H mutant infected in human MT2 cells measured after 3 to 4 days by luciferase reporter gene assay; type: functional, organism-based; settings: Human immunodeficiency virus 1, NL4-3, MT2
Method in brief: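 MT-2 cells (RPMI 1640, 10% heat-inactivated FBS, 10 mM HEPES pH 7.55, 2 mM L-glutamine, penicillin/streptomycin) infected with titered NL4-3 Renilla luciferase reporter virus (luciferase replacing nef) carrying integrase G140S/Q148H, with serial compound dilutions from 10 mM DMSO stock, final DMSO 1%; luciferase read after 3–4 days; EC50 from median effect equation; n ≥ 2, some n = 1.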

[7] = Cytotoxicity against human MT2 cells measured after 4 days by XTT assay; type: cell-based
Method in brief: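 MT-2 cell viability measured by XTT after 4 days of compound exposure, run in parallel with the antiviral assay; CC50 from n ≥ 2 determinations.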

[8] = Therapeutic index, ratio of CC50 for human MT2 cells to EC50 for HIV1 NL4-3 infected in human MT2 cells; type: toxicity, cell-based; settings: read-out: Ratio CC50/EC50
[9] = tested on: Human immunodeficiency virus 1; assay: Antiviral activity against HIV1 NL4-3 infected in human MT2 cells measured after 3 to 4 days in presence of human serum albumin by luciferase reporter gene assay; type: functional, organism-based; settings: Human immunodeficiency virus 1, NL4-3, MT2
[10] = tested on: Human immunodeficiency virus 1; assay: Selectivity ratio of EC50 for HIV1 NL4-3 infected in human MT2 cells in presence of human serum albumin to EC50 for HIV1 NL4-3 infected in human MT2 cells in absence of human serum albumin; type: functional

Human immunodeficiency virus type 1 integrase, sequence (Q7ZJM1 whole entry): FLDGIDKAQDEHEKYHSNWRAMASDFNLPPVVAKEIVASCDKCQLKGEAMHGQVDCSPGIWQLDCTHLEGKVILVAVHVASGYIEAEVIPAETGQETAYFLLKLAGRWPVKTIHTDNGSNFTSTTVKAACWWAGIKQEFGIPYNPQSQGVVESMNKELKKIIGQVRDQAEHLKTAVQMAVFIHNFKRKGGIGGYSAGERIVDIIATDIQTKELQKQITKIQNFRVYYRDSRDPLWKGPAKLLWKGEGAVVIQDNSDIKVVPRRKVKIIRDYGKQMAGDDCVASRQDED

Compound | Ki [1] [nM] | EC50 [2] [nM] | Papp at 4 h, 100 µM [3] [×10⁻⁶ cm/s] | remaining at 10 min, 0.5 µM [4] [%] | remaining at 10 min, 0.5 µM [5] [%] | EC50 [6] [nM] | CC50 at 96 h [7] [nM] | selectivity ratio [8] | EC50 [9] [nM] | Ratio EC50 [10]
Cc1nc2cc(-c3ccccc3)nn2c(-c2cc(F)c3c(c2C)CCCO3)c1[C@@H](OC(C)(C)C)C(=O)O | > 53000 | 13000 |  |  |  |  |  |  |  | 
COc1ccccc1-c1c(C(OC(C)(C)C)C(=O)O)c(C)nc2cc(-c3ccccc3)nn12 (stereo not drawn) | > 40000 | > 40000 |  |  |  |  |  |  |  | 
Cc1nc2cc(-c3cccc(-c4ccccc4)c3)nn2c(N2CCC(C)(C)CC2)c1C(OC(C)(C)C)C(=O)O (stereo not drawn) |  | 130 |  |  |  |  |  |  |  | 
Cc1nc2cc(-c3cccc(Oc4ccccc4)c3)nn2c(-c2cc(F)c3c(c2C)CCCO3)c1C(OC(C)(C)C)C(=O)O (stereo not drawn) |  | 60 | 47.2 | 100 | 97 |  |  |  |  | 
Cc1nc2cc(-c3ccccc3)nn2c(-c2ccccc2)c1C(OC(C)(C)C)C(=O)O (stereo not drawn) | 3700 | > 40000 |  |  |  |  |  |  |  | 
Cc1nc2cc(-c3ccccc3)nn2c(-c2cc(F)c3c(c2C)CCCO3)c1[C@H](OC(C)(C)C)C(=O)O | 90 | 110 |  |  |  | 90 |  |  |  | 
Cc1ccc(-c2cc3nc(C)c(C(OC(C)(C)C)C(=O)O)c(-c4cc(F)c5c(c4C)CCCO5)n3n2)cc1 (stereo not drawn) |  | 100 | 49.2 | 95 | 94 |  |  |  |  | 
Cc1nc2cc(-c3cccc(OCc4ccccc4)c3)nn2c(N2CCC(C)(C)CC2)c1C(OC(C)(C)C)C(=O)O (stereo not drawn) |  | 60 | 37.5 | 100 | 100 |  |  |  |  | 
Cc1nc2cc(-c3ccccc3)nn2c(N2CCC(C)(C)CC2)c1C(OC(C)(C)C)C(=O)O (stereo not drawn) | 60 | 550 | 70.3 | 100 |  |  |  |  |  | 
Cc1ccc(-c2c(C(OC(C)(C)C)C(=O)O)c(C)nc3cc(-c4ccccc4)nn23)cc1 (stereo not drawn) | 680 to 700 | 620 |  |  |  |  | 77000 |  |  | 
Cc1nc2cc(-c3cccc(-c4ccncc4)c3)nn2c(-c2cc(F)c3c(c2C)CCCO3)c1[C@H](OC(C)(C)C)C(=O)O |  | 3 | 48.8 | 46 | 94 |  | 13200 | 4410 | 70 | 23
COc1ccc(-c2cccc(-c3cc4nc(C)c([C@H](OC(C)(C)C)C(=O)O)c(-c5cc(F)c6c(c5C)CCCO6)n4n3)c2)cn1 |  | 5 | 51.4 | 73 | 100 |  | > 23000 | > 4600 | 23 | 5
Cc1ccc(-c2c(C(OC(C)(C)C)C(=O)O)c(C)nc3ccnn23)cc1 (stereo not drawn) | 2000 | 4500 |  |  |  |  |  |  |  | 
Cc1nc2cc(-c3cccc(-c4ccccc4)c3)nn2c(-c2cc(F)c3c(c2C)CCCO3)c1[C@H](OC(C)(C)C)C(=O)O |  | 6 | 73.3 | 78 | 96 |  | 6590 | 1100 | 110 | 18
Cc1cccc(-c2c(C(OC(C)(C)C)C(=O)O)c(C)nc3cc(-c4ccccc4)nn23)c1 (stereo not drawn) | 4400 | > 40000 |  |  |  |  |  |  |  | 
Cc1nc2cc(-c3ccccc3)nn2c(-c2ccc3c(c2)CCCO3)c1C(OC(C)(C)C)C(=O)O (stereo not drawn) | 40 | 490 |  |  |  |  |  |  |  | 
Cc1nc2cc(-c3cccc(OCc4ccccc4)c3)nn2c(-c2cc(F)c3c(c2C)CCCO3)c1C(OC(C)(C)C)C(=O)O (stereo not drawn) |  | 20 | 57 | 72 | 83 |  |  |  |  | 
